# IDE cell activ: human IDE activators in live cells, primary screen, fluorescence polarization, HEK cells, FAbeta-B substrate; FAbeta-B cleavage; 0% vehicle, 100% cell-free pure enzyme wells; Insulin-degrading enzyme (Homo sapiens), P14735; hit rate 0.073% among 340,000; activation, % at 5.96 µM;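 active means activation above the mean of all tested compounds plus 3 SD, set per screening campaign, cut at about 17% in these data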
# IDE cell inh: human IDE inhibitors in live cells, primary screen, fluorescence polarization, HEK cells, FAbetaB substrate | Insulin-degrading enzyme (Homo sapiens), P14735 | FAbetaB cleavage | inhibition, % at 5.59 µM | hit rate 0.41% among 320,000;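 active means percent inhibition above the average of all tested compounds plus 3 SD, set per screening campaign, cut at about 16% in these data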;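 further: IDE supplied by intact live HEK cells; FP after avidin binding of uncleaved biotin substrate so inhibition keeps polarization high; 0% = DMSO wells and 100% = 60 µM reference IDE inhibitor Ii1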
# TPT1 inhibitor: Candida albicans TPT1 enzyme inhibitors, primary screen, biochemical, fluorescence polarization. tRNA 2'-phosphotransferase TPT1 (Candida albicans SC5314). AID 1962, 2009. inhibition, % at 5 µM. hit rate 0.81% among 300,000. recombinant caTPT1, FP RNA substrate dephosphorylation;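 active means inhibition above the mean of all tested compounds plus 3 SD, set per screening campaign, cut at about 24% in these data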;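 further: plate controls were DMSO alone for no effect and ferristatin control at 100 nM for full effect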
# Rpn11 inh: Rpn11 (PSMD14) deubiquitinase inhibitors, primary screen, biochemical, fluorescence polarization, uHTS. human 26S proteasome, Ub4-pepOG fluorescence polarization; 20S core pre-blocked with epoxomicin. inhibition, % at 20 µM. hit rate 0.59% among 360,000;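 active means inhibition at 20 µM, scaled to each plate's controls, above about 33%, limit read from the data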
# Target sequence (O00487 whole entry, looked up): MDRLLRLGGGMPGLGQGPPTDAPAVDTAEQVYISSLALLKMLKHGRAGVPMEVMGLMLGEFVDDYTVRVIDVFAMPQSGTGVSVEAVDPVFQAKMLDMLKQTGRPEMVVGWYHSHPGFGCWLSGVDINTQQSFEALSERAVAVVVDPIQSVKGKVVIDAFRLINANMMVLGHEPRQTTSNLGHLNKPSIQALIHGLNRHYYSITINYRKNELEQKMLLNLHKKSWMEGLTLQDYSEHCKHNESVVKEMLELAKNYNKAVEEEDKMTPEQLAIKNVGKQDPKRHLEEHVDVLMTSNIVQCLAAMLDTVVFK
# HNF4A DNA FP: change in binding of human HNF4A to DNA, primary screen, biochemical, fluorescence polarization, FITC-DNA. 1 h. activity change, % at 10 µM. hit rate 0.3% among 360,000. AID 1224865, 2016; in the data active means activity change above about 30%, passing the limit was not always enough
# CSN inh: inhibitors of CSN-mediated cullin deneddylation, primary screen, biochemical, fluorescence polarization, uHTS; Purified CSN, SCF-Nedd8-OG deneddylation; inhibition, % at 12.5 µM; hit rate 0.38% among 360,000; AID 651999, 2013;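 active means pattern-corrected inhibition above about 35%, with an unprinted fluorescence ratio check between 0.5 and 1.5, limit read from the data, passing the limit was not always enough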;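 further: 0% = enzyme with substrate and 100% = substrate without enzyme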
# Target sequence (Q92905 whole entry, looked up, one chain of several): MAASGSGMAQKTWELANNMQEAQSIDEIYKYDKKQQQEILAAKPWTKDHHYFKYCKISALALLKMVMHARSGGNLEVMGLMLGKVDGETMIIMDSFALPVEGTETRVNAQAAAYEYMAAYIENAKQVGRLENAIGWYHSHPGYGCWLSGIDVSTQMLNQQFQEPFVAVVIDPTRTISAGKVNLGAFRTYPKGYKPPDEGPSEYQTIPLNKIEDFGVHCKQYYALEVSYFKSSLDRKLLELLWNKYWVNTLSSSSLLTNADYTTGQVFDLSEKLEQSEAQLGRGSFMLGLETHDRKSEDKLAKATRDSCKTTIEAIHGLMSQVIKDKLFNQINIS
#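 Material: purified human Csn5 enzyme expressed in HEK293T cells / Medium: Tris buffer pH 7.5, NaCl, DTT, Tween-20, trehalose, ovalbumin / Compound dosing: 12.5 µM single point / Schedule: 90 min incubation of compound, enzyme and substrate at room temperature / Signal: fluorescence polarization of the substrate / Control set: no-enzyme wells high, enzyme-with-substrate wells low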
# IDE cell inh cf: human IDE inhibitors in live cells, confirmation, fluorescence polarization, HEK cells, FAbetaB substrate; shares compounds with IDE cell inh; FAbetaB cleavage; inhibition, % at 5.59 µM; hit rate 51% among 1,200;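 active means mean inhibition across triplicate wells above the cutoff set by the earlier primary insulin-degrading enzyme screen, cut at about 16% in these data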;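 further: 0% = DMSO wells and 100% = 60 µM reference IDE inhibitor Ii1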
# HEK cytotox: cytotoxicity in HEK cells, cytotoxicity control for IDE inhibitor project, cell-based, luminescence | shares compounds with IDE cell inh | HEK293 cytotoxicity, ATP luminescence | inhibition, % at 5.59 µM | hit rate 28% among 1,200 | AID 449730, 2010; in the data active means inhibition above about 22%;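 further: 0% = vehicle wells and 100% = reference cytotoxic drug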
# IDE FP artifact: fluorescent or optically active artefacts, dose response, artefact control for IDE inhibitor project, biochemical, fluorescence polarization; 30 tested, under 10 active; AID 588718, 2011; shares compounds with IDE cell inh; IC50, µM; FP counterscreen for fluorescent artifacts, IDE probe project; call rule not given here
# Starred values were filed as active, the others as inactive; x = no result shown. Most compounds without a hit are left out; they make up all but 1.7% or so of the library.
SMILES,IDE cell activ,IDE cell inh,TPT1 inhibitor,Rpn11 inh,HNF4A DNA FP,CSN inh,IDE cell inh cf,HEK cytotox,others
Cc1csc2ncnc(NNC(=O)c3ccc(Cl)cc3)c12,-0.9,17.3*,-8.7,1.9,5.3,0.4,5.5,33.7*,
O=C(Nc1ccc2nc(-c3cccs3)[nH]c2c1)c1cccs1,-3.6,20.6*,0.0,-5.9,-5.7,3.4,10.3,22.4*,
COc1ccc([C@@H]2C[C@H]3CN(c4ccccc4)C(=O)[C@]34CCCN24)c(OC)c1OC,-12.6,21.8*,6.4,19.2,8.6,5.2,7.7,13.7,
COC(=O)c1sc(N)c(C(=O)OC)c1CSc1nnc(-c2ccccc2Cl)n1C,-3.6,16.2*,-0.5,-4.0,2.8,-4.7,4.7,10.0,
Cc1nc2ccc(NC(=S)NC3CCCCC3)cc2nc1C,-4.5,21.1*,-0.7,2.1,2.9,4.9,6.5,16.0,
Cc1c(CCC(=O)NCCCn2ccnc2)c(=O)oc2cc3oc4c(c3cc12)CCCC4,-49.9,56.4*,-0.4,2.5,11.5,0.9,33.4*,21.7,IDE FP artifact=>54.7
CC(NC(=O)/C(C#N)=C/c1ccc(C(=O)O)cc1)c1ccccc1 (stereo not given),-2.4,1.3,-4.9,0.7,3.5,5.3,x,x,
COc1cc2ncnc(NCc3cccc(F)c3F)c2cc1OC,-8.8,18.3*,-1.9,-16.0,4.9,3.6,1.0,12.7,
CC(C)(C)C(=O)/C=c1\s/c(=C\c2ccc(-c3ccc([N+](=O)[O-])cc3)o2)c(=O)n1CC(=O)NC(N)=O,-20.1,22.3*,104.4*,x,96.1,-103.6,77.7*,26.4*,
COc1cccc(Nc2n[nH]c(=S)s2)c1,-28.6,10.7,-3.8,0.5,3.6,-5.8,x,x,
O=C(CCCOc1ccc(Cl)cc1Cl)NCc1ccncc1,-22.2,24.3*,-3.2,9.1,0.6,5.2,5.2,12.8,
CC1(C)CC(=O)C(N=Nc2ccc(F)cc2)=C(O)C1,3.9,-3.0,-1.5,-2.8,-0.1,2.1,x,x,
O=C(Nc1ccccc1)c1cc2ccccc2o1,5.0,0.4,2.3,-7.5,-0.3,-4.5,x,x,
COc1ccc2nc(/C(C#N)=C\c3ccc(Oc4ccc([N+](=O)[O-])cn4)cc3)[nH]c2c1,-4.8,4.7,9.7,14.9,1.6,1.6,x,x,
CC(=O)Nc1cccc(Nc2cc(C)nn2C)c1,x,x,x,-2.5,0.9,-2.2,x,x,
COCCNC(=S)N1CCN(c2nc(-c3ccc(Cl)cc3)cs2)CC1,-17.5,17.1*,0.7,12.1,5.0,2.3,11.4,15.3,
Cn1c(/C=N/NC(=O)c2ccccc2Br)nc2ccccc21,-17.3,19.9*,-2.1,1.4,0.8,0.8,3.4,16.9,
N=c1oc2c3c4c(cc2cc1C(=O)Nc1ccccc1)CCCN4CCC3,-29.7,51.1*,-24.2,-141.6,-52.8,-70.1,25.9*,20.6,
Cc1ccc(C2CC(c3cccs3)=NN2C(=O)CSC2=NCCS2)cc1 (stereo not given),3.3,-0.1,1.9,4.5,0.3,6.3,x,x,
O=C(CCC(=O)c1ccc(-c2ccccc2)cc1)Nc1cccnc1,-9.2,17.1*,0.1,14.8,19.1,2.3,2.0,14.6,
CN(C)S(=O)(=O)c1ccc(N2CCCC2)c(C(=O)NNC(=O)COc2cccc(F)c2)c1,2.5,2.7,x,26.2,-4.6,2.2,x,x,
CNC(=O)/C(C#N)=C/c1cn(CC(=O)OC)c2ccccc12,2.9,5.5,-3.3,-1.5,-1.8,1.4,x,x,
O=C(O)c1ccc(-n2cccc2/C=C2/NC(=O)N(c3cccc(Cl)c3)C2=O)cc1,-1.2,x,x,x,-66.1,34.6,x,x,
Cc1cccc(N2CCN(C(=O)CCNC(=O)Cn3ccc4ccccc4c3=O)CC2)c1C,-10.6,16.9*,0.0,1.6,1.1,5.9,8.0,15.3,
O=C(Nc1cccc(C(F)(F)F)c1)c1csc(-c2ccncc2)n1,-31.1,49.7*,0.5,-4.1,-1.6,-0.7,28.6*,20.2,IDE FP artifact=>54.7
SMILES,IDE cell activ,IDE cell inh,TPT1 inhibitor,Rpn11 inh,HNF4A DNA FP,CSN inh,IDE cell inh cf,HEK cytotox,others
CCOc1ccc(Br)cc1/C=N/O,-0.8,-1.8,-5.7,10.5,0.1,-1.5,x,x,
COc1cccc2c1Oc1ncccc1N(C(=O)CCC(=O)NCc1ccc(C)cc1)C2,7.8,3.2,-4.5,-2.3,-1.2,0.4,x,x,
COCCNC(=S)N1CCN(c2nc(-c3ccc(F)cc3)cs2)CC1,-8.5,13.8,-1.8,-4.2,-1.6,-1.3,x,x,
N#Cc1c(SCC(=O)Nc2ccc(C(F)(F)F)cc2)sc2c(O)cc(=O)[nH]c12,-3.1,4.7,3.6,9.4,0.2,0.6,x,x,
CN(C)S(=O)(=O)c1cccc(-n2sc3ccccc3c2=O)c1,-18.7,94.0*,0.4,2.2,4.7,0.9,30.9*,51.8*,
COC(=O)c1ccc(/C=C/C(=O)c2ccc(OC)c(OC)c2)cc1,9.8,2.0,-1.1,-2.6,0.0,10.9,x,x,
Nc1c(C(=O)NCCc2ccccc2)sc2nc(N3CCOCC3)c3c(c12)CCCC3,-18.4,17.2*,2.9,-0.3,-0.1,-0.8,0.1,28.5*,
O=c1c2ccccc2sn1-c1ccc(S(=O)(=O)N2CCCC2)cc1,-49.8,38.0*,-0.4,1.0,-0.3,0.5,12.5,21.8,
C=CCn1c(SCC(=O)N2CCN(C(=O)c3ccco3)CC2)nc2sc(CC)cc2c1=O,-14.1,21.0*,-1.0,1.5,-1.6,2.8,9.9,8.2,
COc1cccc2c1C(=O)C=C(C)C2=O,-18.4,34.0*,-2.5,-0.5,-1.9,-2.2,72.0*,34.2*,
Cc1cc(/C=C\c2ccc3cc(N(C)C)ccc3[n+]2C)c(C)n1-c1ccccc1,-44.5,25.6*,-18.5,81.9*,28.2,79.5,85.1*,116.9*,
Fc1ccc(Nc2cccc3nccnc23)cc1,4.4,3.0,1.6,4.0,3.0,3.1,x,x,
N#C/C(=C\c1ccc(O)c(O)c1)C(=O)NCCCc1ccccc1,-36.5,28.7*,13.0,3.9,-1.7,2.0,38.2*,13.8,
C#CCOCCOCCOCCNc1nc(N2CCN(C(=O)CCCCCCCCCCNC(=O)Cn3cc(CCCCCN)nn3)CC2)nc(N2CCN(C(=O)CCCCCCCCCCNC(=O)[C@@H](CCC(=O)O)n3cc(CCCCCN)nn3)CC2)n1,2.4,-5.0,-4.6,-1.2,5.0,4.3,x,x,
